According to ChEMBL document CHEMBL1142586, “Bisnortriterpenes from Salacia madagascariensis” (J Nat Prod, 2005):
Values after ≈ are worked out from the molar mass of the structure shown.

Tests used:
Plasmodium falciparum [1] = assay: Antiplasmodial activity against Plasmodium falciparum W2; format: functional, organism-based
Leishmania donovani = assay: Antileishmanial activity against Leishmania donovani promastigotes after 48 hrs by alamar blue assay; format: functional, organism-based
How it was run: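 IC50 (µg/mL) was determined in two separate tests against Leishmania donovani, and the mean of the tests was reported. IC90 was also determined.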

[2] = Selectivity index, ratio of IC50 for african green monkey VERO cells to IC50 for Leishmania donovani; format: toxicity, cell-based; settings: read-out: Selectivity Index
How it was run: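 The index was calculated as the VERO cell IC50 divided by the mean IC50 against L. donovani from the two tests.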

Vero = assay: Cytotoxicity against african green monkey Vero cells; format: cell-based; settings: Chlorocebus sabaeus
[3] = system: Mycobacterium intracellulare; assay: Antimicrobial activity against Mycobacterium intracellular by alamar blue test; format: functional, organism-based
Staphylococcus aureus [4] = assay: Antimicrobial activity against methicillin-resistant Staphylococcus aureus by NCCLS method; format: functional, organism-based
[5] = Selectivity index, ratio of IC50 for african green monkey (Cercopithecus aethiops) Vero cells to IC50 for Plasmodium falciparum W2; format: toxicity, cell-based; settings: read-out: Selectivity Index
How it was run: (§1)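 The index was calculated as the VERO (monkey kidney cell line) IC50 divided by the IC50 against the respective P. falciparum clone.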

Staphylococcus aureus [6] = assay: Antimicrobial activity against Staphylococcus aureus by NCCLS method; format: functional, organism-based
Plasmodium falciparum [7] = assay: Antiplasmodial activity against Plasmodium falciparum D6; format: functional, organism-based
[8] = Selectivity index, ratio of IC50 for african green monkey (Cercopithecus aethiops) Vero cells to IC50 for Plasmodium falciparum D6; format: toxicity, cell-based; settings: read-out: Selectivity Index; how it was run: as §1
Leishmania mexicana = assay: Antileishmanial activity against Leishmania mexicana; format: functional, organism-based

Row | SMILES | IC50 (Plasmodium falciparum [1]) [µg/mL] | IC50 (Leishmania donovani) [µg/mL] | IC90 (Leishmania donovani) [µg/mL] | selectivity ratio [2] | IC50 (Vero) [µg/mL] | IC50 [3] [µg/mL] | IC50 (Staphylococcus aureus [4]) [µg/mL] | selectivity ratio [5] | IC50 (Staphylococcus aureus [6]) [µg/mL] | IC50 (Plasmodium falciparum [7]) [µg/mL] | selectivity ratio [8] | IC50 (Leishmania mexicana) [µg/mL]
1 | C[C@@H]1CC[C@H]2[C@@H](C)C(=O)O[C@@H]3O[C@@]4(C)CC[C@@H]1[C@]32OO4 [ARTEMISININ] | 0.0018 (≈ 0.00638 µM) | – | – | – | – | – | – | – | – | – | – | –
2 | C[C@@H]1[C@H](O)[C@@H](C)/C=C/C=C/C=C/C=C/C=C/C=C/C=C/[C@H](O[C@@H]2O[C@H](C)[C@@H](O)[C@H](N)[C@@H]2O)C[C@@H]2O[C@](O)(C[C@@H](O)C[C@@H](O)[C@H](O)CC[C@@H](O)C[C@@H](O)CC(=O)O[C@H]1C)C[C@H](O)[C@H]2C(=O)O [AMPHOTERICIN B] | – | 0.11 (≈ 0.119 µM) | 0.23 (≈ 0.249 µM) | 59 | 6.5 (≈ 7.03 µM) | – | – | – | – | – | – | –
3 | CC1=C(O)C(=O)C=C2C1=CC=C1[C@@]2(C)CC[C@@]2(C)[C@@H]3C[C@@H](CO)CC[C@]3(C)CC[C@]12C | 0.068 (≈ 0.161 µM) | 0.027 (≈ 0.0639 µM) | 0.057 (≈ 0.135 µM) | 31 | 2.1 (≈ 4.97 µM) | 15 (≈ 35.5 µM) | 0.7 (≈ 1.66 µM) | 31 | 0.65 (≈ 1.54 µM) | 0.068 (≈ 0.161 µM) | 31 | –
4 | C=C1CC[C@]2(C)CC[C@]3(C)C4=CC=C5C(=CC(=O)C(O)=C5C)[C@]4(C)CC[C@@]3(C)[C@@H]2C1 [ISOIGUESTERIN] | 0.17 (≈ 0.42 µM) | 0.032 (≈ 0.0791 µM) | 0.055 (≈ 0.136 µM) | 50 | 1.6 (≈ 3.95 µM) | 4.5 (≈ 11.1 µM) | 0.85 (≈ 2.1 µM) | 3.9 | 0.85 (≈ 2.1 µM) | 0.2 (≈ 0.494 µM) | 3.4 | 0.035 (≈ 0.0865 µM)
